Consider four compounds from PubChem BioAssay AID463146 (The Scripps Research Institute Molecular Screening Center, 2010).

For the test, the target named is Protein phosphatase methylesterase 1 (Homo sapiens) (UniProt Q9Y570). Put plainly: PME-1 inhibition in proteomic lysates, late-stage follow-up, cell lysate, gel ABPP, fluorescence, HeLa, MDA-MB-231 (AID 463146). Conditions: HeLa/MDA-MB-231 lysate, FP-Rh gel ABPP fluorescence, at 10 µM (top of the series). The method, boiled down: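 Material: PME-1 in HeLa or MDA-MB-231 lysate / Quantity: soluble proteome at 1 mg/mL total protein / Also added: rhodamine fluorophosphonate activity probe (FP-Rh), 1 µM final / Times: 30 min compound at 25 °C, 20 min probe / Signal: SDS-PAGE separation with in-gel fluorescence scanning of probe labeling / Benchmarks: DMSO high control, gel background low control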
Protein phosphatase methylesterase 1 (Homo sapiens), sequence (Q9Y570 whole entry, looked up): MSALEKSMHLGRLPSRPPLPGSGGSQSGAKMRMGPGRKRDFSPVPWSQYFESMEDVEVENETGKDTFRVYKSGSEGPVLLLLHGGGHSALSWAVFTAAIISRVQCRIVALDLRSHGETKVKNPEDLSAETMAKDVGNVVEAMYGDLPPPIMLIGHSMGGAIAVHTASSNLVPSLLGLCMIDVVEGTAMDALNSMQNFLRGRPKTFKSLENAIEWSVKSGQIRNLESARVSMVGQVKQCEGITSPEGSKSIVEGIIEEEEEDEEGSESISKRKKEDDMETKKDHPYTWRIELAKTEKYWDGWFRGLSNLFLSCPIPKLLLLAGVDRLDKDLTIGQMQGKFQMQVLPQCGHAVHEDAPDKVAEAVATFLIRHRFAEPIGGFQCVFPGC

For the compound `COC(=O)N1C(=O)[C@](c2ccccc2)(C2CCCCC2)N1C(=O)OC`, the inhibition is, setting by setting: (HeLa Lysate) 100%; (MDA-MB-231 Lysate) 100%.

On to `COC(=O)N1C(=O)[C@](c2ccccc2)(C2CCCC2)N1C(=O)OC`, for which the inhibition is 100% (HeLa Lysate) and 100% (MDA-MB-231 Lysate).

As to `COC(=O)N1C(=O)[C@@](c2ccccc2)(C2CCCCC2)N1C(=O)OC`, the inhibition (HeLa Lysate) is 100%.

Turning to `COC(=O)N1C(=O)[C@@](c2ccccc2)(C2CCCC2)N1C(=O)OC`, the inhibition (HeLa Lysate) is 100%.
